Measurements published in ChEMBL document CHEMBL4354843, “Structure-Based Design of a Potent and Selective Covalent Inhibitor for SRC Kinase That Targets a P-Loop Cysteine” (J Med Chem, 2020).

Tests used:
[1] = biological target: Serine/threonine-protein kinase VRK2 (Homo sapiens) (UniProt Q86Y07); assay: Binding affinity to wild-type human partial length VRK2 (M1 to T336 residues) expressed in mammalian expression system assessed as residual binding level at 1 uM by Kinomescan method relative to control
Outline: (§1)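 Active site-directed competition binding panel (KinomeScan, 468 kinases). Test compound at 1 μM. Read-out is kinase binding remaining versus DMSO control, expressed as percent of control. Scores above 35% are treated as weak binding.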

[2] = biological target: Serine/threonine-protein kinase WNK4 (Homo sapiens) (UniProt Q96J92); assay: Binding affinity to wild-type human partial length WNK4 (A31 to D461 residues) expressed in mammalian expression system assessed as residual binding level at 1 uM by Kinomescan method relative to control; outline: as §1
[3] = biological target: Serine/threonine-protein kinase SBK1 (Homo sapiens) (UniProt Q52WX2); assay: Binding affinity to wild-type human partial length SBK1 (P23 to P348 residues) expressed in mammalian expression system assessed as residual binding level at 1 uM by Kinomescan method relative to control
[4] = biological target: Serine/threonine-protein kinase tousled-like 1 (Homo sapiens) (UniProt Q9UKI8); assay: Binding affinity to wild-type human partial length TLK1 (K447 to A754 residues) expressed in bacterial expression system assessed as residual binding level at 1 uM by Kinomescan method relative to control
[5] = biological target: Calcium/calmodulin-dependent protein kinase type 1 (Homo sapiens) (UniProt Q14012); assay: Binding affinity to wild-type human full length CAMK1 (M1 to L370 residues) expressed in bacterial expression system assessed as residual binding level at 1 uM by Kinomescan method relative to control
Outline: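 Active-site-directed KinomeScan competition binding panel covering 468 kinases, compound tested at 1 μM. Each readout is the kinase signal remaining with compound, expressed as a percentage of the DMSO control. […]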

[6] = biological target: Dual specificity mitogen-activated protein kinase kinase 6 (Homo sapiens) (UniProt P52564); assay: Binding affinity to wild-type human partial length MEK6 (K36 to D334 residues) expressed in bacterial expression system assessed as residual binding level at 1 uM by Kinomescan method relative to control
Outline: (§2)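 Active-site-directed competition binding panel of 468 kinases (KinomeScan), compound at 1 μM. The read-out is kinase remaining bound, given as a percentage of the DMSO control. […]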

[7] = biological target: Mast/stem cell growth factor receptor Kit (Homo sapiens) (UniProt P10721); assay: Binding affinity to wild-type human partial length KIT (I571 to D952 residues) expressed in bacterial expression system assessed as residual binding level at 1 uM by Kinomescan method relative to control
[8] = biological target: Interleukin-1 receptor-associated kinase 3 (Homo sapiens) (UniProt Q9Y616); assay: Binding affinity to wild-type human partial length IRAK3 (V147 to E596 residues) expressed in bacterial expression system assessed as residual binding level at 1 uM by Kinomescan method relative to control
[9] = test system: Tyrosine-protein kinase ABL1 (Homo sapiens), P00519 [F317L]; assay: Binding affinity to human non-phosphorylated ABL1 F317L mutant (S229 to K512 residues) expressed in mammalian expression system assessed as residual binding level at 1 uM by Kinomescan method relative to control
Outline: (§3)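 KinomeScan active site-directed competition binding panel (468 kinases), compound tested at 1 μM. Result expressed as remaining kinase signal versus DMSO control (percent of control).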

[10] = biological target: Serine/threonine-protein kinase N1 (Homo sapiens) (UniProt Q16512); assay: Binding affinity to wild-type human partial length PKN1 (E598 to C948 residues) expressed in bacterial expression system assessed as residual binding level at 1 uM by Kinomescan method relative to control; outline: as §2
[11] = biological target: Tyrosine-protein kinase Blk (Homo sapiens) (UniProt P51451); assay: Binding affinity to wild-type human partial length BLK (G211 to L503 residues) expressed in bacterial expression system assessed as residual binding level at 1 uM by Kinomescan method relative to control
Outline: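 KinomeScan, an active site-directed competition binding panel of 468 kinases. The test compound was at 1 μM. The readout is remaining kinase binding as a percentage of the DMSO control. Scores above 35% were treated as weak binding and not listed.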

[12] = biological target: Non-receptor tyrosine-protein kinase TYK2 (Homo sapiens) (UniProt P29597); assay: Binding affinity to wild-type human partial length TYK2 JH2 pseudokinase domain (G556 to D888 residues) expressed in mammalian expression system assessed as residual binding level at 1 uM by Kinomescan method relative to control
[13] = biological target: Phosphatidylinositol 4,5-bisphosphate 3-kinase catalytic subunit gamma isoform (Homo sapiens) (UniProt P48736); assay: Binding affinity to wild-type human partial length PIK3CG (S144 to A1102 residues) expressed in mammalian expression system assessed as residual binding level at 1 uM by Kinomescan method relative to control
[14] = test system: Proto-oncogene tyrosine-protein kinase receptor Ret (Homo sapiens), P07949 [V804M]; assay: Binding affinity to human partial length RET V804M mutant (E713 to D1014 residues) expressed in bacterial expression system assessed as residual binding level at 1 uM by Kinomescan method relative to control; outline: as §3
[15] = biological target: Calcium/calmodulin-dependent protein kinase kinase 2 (Homo sapiens) (UniProt Q96RR4); assay: Binding affinity to wild-type human partial length CAMKK2 (D65 to V471 residues) expressed in bacterial expression system assessed as residual binding level at 1 uM by Kinomescan method relative to control
[16] = biological target: Homeodomain-interacting protein kinase 4 (Homo sapiens) (UniProt Q8NE63); assay: Binding affinity to wild-type human partial length HIPK4 (M1 to V384 residues) expressed in bacterial expression system assessed as residual binding level at 1 uM by Kinomescan method relative to control
[17] = test system: Epidermal growth factor receptor (Homo sapiens), P00533 [UNDEFINED MUTATION]; assay: Binding affinity to human partial length EGFR L747-E749del/A750P mutant expressed in bacterial expression system assessed as residual binding level at 1 uM by Kinomescan method relative to control; outline: as §3
[18] = biological target: Serine/threonine-protein kinase 32C (Homo sapiens) (UniProt Q86UX6); assay: Binding affinity to wild-type human partial length YANK3 (M68 to G486 residues) expressed in bacterial expression system assessed as residual binding level at 1 uM by Kinomescan method relative to control
[19] = biological target: Serine/threonine-protein kinase MRCK beta (Homo sapiens) (UniProt Q9Y5S2); assay: Binding affinity to wild-type human partial length MRCKB (L56 to S417 residues) expressed in bacterial expression system assessed as residual binding level at 1 uM by Kinomescan method relative to control
[20] = biological target: Myotonin-protein kinase (Homo sapiens) (UniProt Q09013); assay: Binding affinity to wild-type human partial length DMPK (V47 to V415 residues) expressed in bacterial expression system assessed as residual binding level at 1 uM by Kinomescan method relative to control
[21] = biological target: Mitogen-activated protein kinase kinase kinase 4 (Homo sapiens) (UniProt Q9Y6R4); assay: Binding affinity to wild-type human partial length MAP3K4 (G1319 to E1608 residues) expressed in bacterial expression system assessed as residual binding level at 1 uM by Kinomescan method relative to control

Chain of Serine/threonine-protein kinase VRK2 (Homo sapiens) (Q86Y07 whole entry, the tested form may be a part): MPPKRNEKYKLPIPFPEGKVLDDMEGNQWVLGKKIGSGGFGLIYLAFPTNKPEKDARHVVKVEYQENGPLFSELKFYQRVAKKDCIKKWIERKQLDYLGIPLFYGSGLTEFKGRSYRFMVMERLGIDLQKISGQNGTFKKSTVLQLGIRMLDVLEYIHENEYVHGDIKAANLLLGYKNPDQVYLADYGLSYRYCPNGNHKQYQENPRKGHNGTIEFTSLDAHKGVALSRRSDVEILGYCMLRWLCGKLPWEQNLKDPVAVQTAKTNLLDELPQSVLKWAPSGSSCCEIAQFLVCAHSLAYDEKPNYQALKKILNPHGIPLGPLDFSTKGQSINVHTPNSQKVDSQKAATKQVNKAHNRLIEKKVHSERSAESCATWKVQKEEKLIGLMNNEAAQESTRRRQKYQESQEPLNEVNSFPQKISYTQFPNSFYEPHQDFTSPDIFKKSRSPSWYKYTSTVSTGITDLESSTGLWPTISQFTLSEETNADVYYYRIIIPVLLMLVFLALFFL
Chain of Serine/threonine-protein kinase WNK4 (Homo sapiens) (Q96J92 whole entry, the tested form may be a part): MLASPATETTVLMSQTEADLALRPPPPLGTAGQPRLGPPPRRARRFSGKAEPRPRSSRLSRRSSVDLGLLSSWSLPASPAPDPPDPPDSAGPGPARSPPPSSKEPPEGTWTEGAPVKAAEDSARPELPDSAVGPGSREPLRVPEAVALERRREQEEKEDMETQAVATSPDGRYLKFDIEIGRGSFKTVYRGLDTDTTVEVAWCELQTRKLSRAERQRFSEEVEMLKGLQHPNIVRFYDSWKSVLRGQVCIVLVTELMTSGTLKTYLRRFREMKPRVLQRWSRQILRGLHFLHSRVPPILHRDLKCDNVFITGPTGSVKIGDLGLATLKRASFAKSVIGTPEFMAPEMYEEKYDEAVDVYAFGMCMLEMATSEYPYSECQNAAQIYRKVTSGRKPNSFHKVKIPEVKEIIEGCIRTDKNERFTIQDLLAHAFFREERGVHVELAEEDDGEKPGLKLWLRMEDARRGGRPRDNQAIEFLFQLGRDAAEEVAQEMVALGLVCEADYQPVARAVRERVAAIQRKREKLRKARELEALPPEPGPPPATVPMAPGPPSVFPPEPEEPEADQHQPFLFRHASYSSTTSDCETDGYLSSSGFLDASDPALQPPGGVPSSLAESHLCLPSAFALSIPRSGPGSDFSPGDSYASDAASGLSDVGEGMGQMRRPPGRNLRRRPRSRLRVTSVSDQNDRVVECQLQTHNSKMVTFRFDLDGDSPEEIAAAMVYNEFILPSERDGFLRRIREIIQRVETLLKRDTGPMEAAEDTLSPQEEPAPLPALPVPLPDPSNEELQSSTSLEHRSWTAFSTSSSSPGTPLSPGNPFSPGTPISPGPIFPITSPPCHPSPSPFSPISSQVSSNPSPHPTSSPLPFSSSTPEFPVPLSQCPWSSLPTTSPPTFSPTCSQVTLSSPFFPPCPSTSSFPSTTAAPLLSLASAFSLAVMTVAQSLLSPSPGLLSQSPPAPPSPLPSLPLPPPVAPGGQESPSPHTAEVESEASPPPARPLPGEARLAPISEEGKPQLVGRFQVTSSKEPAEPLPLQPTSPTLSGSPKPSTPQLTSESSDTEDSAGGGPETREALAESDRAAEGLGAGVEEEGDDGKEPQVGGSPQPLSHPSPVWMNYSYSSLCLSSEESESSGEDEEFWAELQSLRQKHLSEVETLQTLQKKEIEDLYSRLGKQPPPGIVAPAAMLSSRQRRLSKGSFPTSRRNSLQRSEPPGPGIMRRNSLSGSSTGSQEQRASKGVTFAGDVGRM
Chain of Tyrosine-protein kinase Blk (Homo sapiens) (P51451 2-505 limits assumed): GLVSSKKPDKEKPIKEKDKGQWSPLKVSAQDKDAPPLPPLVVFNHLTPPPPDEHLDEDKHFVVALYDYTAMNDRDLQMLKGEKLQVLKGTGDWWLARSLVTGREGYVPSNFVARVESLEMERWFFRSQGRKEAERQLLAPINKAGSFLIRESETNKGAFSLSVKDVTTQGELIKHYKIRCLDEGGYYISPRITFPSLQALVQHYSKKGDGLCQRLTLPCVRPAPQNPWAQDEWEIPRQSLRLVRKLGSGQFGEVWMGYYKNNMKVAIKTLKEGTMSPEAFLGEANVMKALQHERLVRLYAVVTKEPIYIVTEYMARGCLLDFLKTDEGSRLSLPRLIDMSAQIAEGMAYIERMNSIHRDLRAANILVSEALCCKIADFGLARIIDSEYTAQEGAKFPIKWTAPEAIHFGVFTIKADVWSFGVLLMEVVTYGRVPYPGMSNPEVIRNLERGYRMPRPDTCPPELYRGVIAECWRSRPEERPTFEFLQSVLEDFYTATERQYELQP
Chain of Non-receptor tyrosine-protein kinase TYK2 (Homo sapiens) (P29597 whole entry, the tested form may be a part, canonical isoform): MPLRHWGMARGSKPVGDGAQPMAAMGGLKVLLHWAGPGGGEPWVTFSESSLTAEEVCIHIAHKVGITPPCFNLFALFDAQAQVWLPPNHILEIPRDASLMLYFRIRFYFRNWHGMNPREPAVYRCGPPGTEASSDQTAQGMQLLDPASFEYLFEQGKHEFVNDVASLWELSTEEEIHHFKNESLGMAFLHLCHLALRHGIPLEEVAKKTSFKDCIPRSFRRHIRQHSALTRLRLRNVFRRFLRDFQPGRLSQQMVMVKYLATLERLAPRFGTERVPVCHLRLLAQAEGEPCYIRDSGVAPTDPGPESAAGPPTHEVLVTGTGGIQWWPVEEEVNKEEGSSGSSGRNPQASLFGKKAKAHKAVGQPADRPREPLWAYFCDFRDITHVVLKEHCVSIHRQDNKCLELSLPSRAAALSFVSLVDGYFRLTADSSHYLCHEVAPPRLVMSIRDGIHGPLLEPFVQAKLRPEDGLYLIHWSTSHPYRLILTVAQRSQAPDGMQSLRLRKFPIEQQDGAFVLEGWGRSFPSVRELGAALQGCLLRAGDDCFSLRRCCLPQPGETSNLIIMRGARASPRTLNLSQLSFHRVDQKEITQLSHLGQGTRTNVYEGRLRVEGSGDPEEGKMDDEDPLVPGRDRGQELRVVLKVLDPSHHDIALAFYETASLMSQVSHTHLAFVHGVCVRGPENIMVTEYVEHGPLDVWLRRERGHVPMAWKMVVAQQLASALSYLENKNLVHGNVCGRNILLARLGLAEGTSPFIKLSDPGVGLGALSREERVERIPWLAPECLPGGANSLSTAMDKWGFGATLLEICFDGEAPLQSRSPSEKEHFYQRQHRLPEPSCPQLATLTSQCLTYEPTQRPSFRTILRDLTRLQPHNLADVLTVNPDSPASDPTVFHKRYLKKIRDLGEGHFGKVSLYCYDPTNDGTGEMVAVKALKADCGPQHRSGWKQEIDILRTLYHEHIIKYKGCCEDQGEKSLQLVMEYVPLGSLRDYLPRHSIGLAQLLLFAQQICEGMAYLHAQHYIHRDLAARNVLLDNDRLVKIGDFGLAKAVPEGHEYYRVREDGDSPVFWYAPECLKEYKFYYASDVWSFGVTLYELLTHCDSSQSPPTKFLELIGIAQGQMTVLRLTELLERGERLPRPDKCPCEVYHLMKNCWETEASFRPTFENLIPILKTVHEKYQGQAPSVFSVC
Chain of Mast/stem cell growth factor receptor Kit (Homo sapiens) (P10721 whole entry, the tested form may be a part): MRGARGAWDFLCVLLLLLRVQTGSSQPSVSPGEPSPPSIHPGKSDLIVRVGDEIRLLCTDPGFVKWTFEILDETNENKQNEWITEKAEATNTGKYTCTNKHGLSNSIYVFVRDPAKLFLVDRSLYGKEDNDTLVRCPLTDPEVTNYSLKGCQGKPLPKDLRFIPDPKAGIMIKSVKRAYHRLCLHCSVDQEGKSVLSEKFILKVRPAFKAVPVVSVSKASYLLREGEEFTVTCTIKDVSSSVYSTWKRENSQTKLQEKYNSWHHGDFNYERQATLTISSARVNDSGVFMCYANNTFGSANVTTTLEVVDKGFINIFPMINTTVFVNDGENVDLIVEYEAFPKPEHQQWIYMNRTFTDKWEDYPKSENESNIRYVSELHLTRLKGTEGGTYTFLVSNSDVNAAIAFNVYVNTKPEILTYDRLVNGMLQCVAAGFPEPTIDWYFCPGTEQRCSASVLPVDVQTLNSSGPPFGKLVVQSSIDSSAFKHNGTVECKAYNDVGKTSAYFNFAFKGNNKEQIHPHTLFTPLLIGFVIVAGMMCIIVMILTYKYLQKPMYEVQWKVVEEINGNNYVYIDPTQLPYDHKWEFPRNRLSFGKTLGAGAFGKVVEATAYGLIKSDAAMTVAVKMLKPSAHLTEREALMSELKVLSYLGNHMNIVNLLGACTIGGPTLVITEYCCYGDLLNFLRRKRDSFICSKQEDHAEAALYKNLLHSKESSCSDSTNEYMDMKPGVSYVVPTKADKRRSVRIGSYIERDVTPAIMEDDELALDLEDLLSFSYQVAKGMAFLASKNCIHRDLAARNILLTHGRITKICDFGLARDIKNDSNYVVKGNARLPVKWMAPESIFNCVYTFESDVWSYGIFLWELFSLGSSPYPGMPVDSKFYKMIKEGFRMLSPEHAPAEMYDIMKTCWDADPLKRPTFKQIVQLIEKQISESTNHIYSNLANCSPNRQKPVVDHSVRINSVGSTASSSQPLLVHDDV
Chain of Homeodomain-interacting protein kinase 4 (Homo sapiens) (Q8NE63 whole entry, the tested form may be a part): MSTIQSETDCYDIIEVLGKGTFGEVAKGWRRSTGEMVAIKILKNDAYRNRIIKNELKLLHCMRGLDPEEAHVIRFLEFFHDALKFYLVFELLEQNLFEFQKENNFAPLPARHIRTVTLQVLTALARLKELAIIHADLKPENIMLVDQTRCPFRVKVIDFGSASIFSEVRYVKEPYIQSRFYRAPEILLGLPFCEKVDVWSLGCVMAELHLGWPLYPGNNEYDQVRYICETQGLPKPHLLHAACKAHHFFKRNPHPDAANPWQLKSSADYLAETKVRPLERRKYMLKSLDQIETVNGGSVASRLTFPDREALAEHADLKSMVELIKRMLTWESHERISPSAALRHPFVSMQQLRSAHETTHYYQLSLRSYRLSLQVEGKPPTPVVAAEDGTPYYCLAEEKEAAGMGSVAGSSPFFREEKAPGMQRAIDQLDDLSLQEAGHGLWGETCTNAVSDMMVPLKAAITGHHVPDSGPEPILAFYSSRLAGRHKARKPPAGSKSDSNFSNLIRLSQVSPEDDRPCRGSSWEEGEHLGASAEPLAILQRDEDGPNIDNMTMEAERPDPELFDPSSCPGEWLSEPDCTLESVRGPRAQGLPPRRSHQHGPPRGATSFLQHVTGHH

## C=CC(=O)Nc1ccccc1Nc1nc(Nc2ccc(N3CCN(C)CC3)cc2)ncc1C(=O)Nc1c(C)cccc1Cl
[1]
  Activity: 71%
[2]
  Activity: 97%
[3]
  Activity: 100%
[4]
  Activity: 100%
[5]
  Activity: 100%
[6]
  Activity: 99%
[7]
  Activity: 40%
[8]
  Activity: 100%
[9]
  Activity: 0.9%
[10]
  Activity: 83%
[11]
  Activity: 0.15%
[12]
  Activity: 100%
[13]
  Activity: 100%
[14]
  Activity: 100%
[15]
  Activity: 100%
[16]
  Activity: 100%
[17]
  Activity: 66%
[18]
  Activity: 100%
[19]
  Activity: 100%
[20]
  Activity: 100%
[21]
  Activity: 65%
